Compounds with a hit are over-represented: about 0.63% of the library has one in this group of screens.
IDE inh – cellular human IDE inhibition; P14735; HEK cells, FAbetaB cleavage, fluorescence polarization; inhibition, % at 5.59 µM; hit rate 0.41% among 320,000; AID 434962;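 active = percent inhibition above the average of all tested compounds plus 3 SD, set per screening campaign, cut at about 16% in these data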;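 also: IDE supplied by intact live HEK cells; FP after avidin binding of uncleaved biotin substrate so inhibition keeps polarization high; 0% = DMSO wells and 100% = 60 µM reference IDE inhibitor Ii1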
TRPML3 ag – activates the human TRPML3 channel; HEK293 TRPML3-YFP, Fluo-8 calcium fluorescence; 100% = the carbachol control signal; activation, % at 3 µM; hit rate 0.29% among 220,000;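 active = activation above its plate's cutoff, the mean activation of the plate's test wells plus 3 SD, cut at about 12% in these data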;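 also: 0% = DMSO only wells and 100% = carbachol wells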
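Test system – HEK293 line with stable expression of human TRPML3-YFP channel · Control set – carbachol 87 µM final as high control (100%), DMSO as low control (0%) · Signal – Fluo-8 calcium dye fluorescence, ex 470-495, em 515-575 nm · Incubation – 1-h 37 °C dye load, 5-s basal, 120-s post-compound reads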
zfTRPN1 agonist – zebrafish TRPN1 (NompC) channel agonism | HEK293 zebrafish TRPN1-YFP, Fluo-8 calcium fluorescence; 100% = response to 87 µM carbachol | activation, % at 3 µM | hit rate 0.18% among 220,000 | AID 1424;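 active = activation above its plate's cutoff, the mean activation of test wells on that plate plus 3 SD, cut at about 19% in these data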;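 also: 0% = DMSO alone and 100% = 87 µM carbachol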
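Assay system: Zebrafish TRPN1-YFP in HEK293 cells | Incubation: Dye loading 1 h at 37 °C, then 30 min room temperature | Measured by: Kinetic Fluo-8 fluorescence, ex 470-495, em 515-575 nm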
IDE cell activ – boosts human insulin-degrading enzyme activity in HEK cells; P14735; FAbeta-B cleavage, fluorescence polarization; 0% vehicle, 100% cell-free pure enzyme wells; activation, % at 5.96 µM; hit rate 0.073% among 340,000;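 active = activation above the mean of all tested compounds plus 3 SD, set per screening campaign, cut at about 17% in these data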
IDE inh confirm – confirmation of human insulin-degrading enzyme inhibitors in cells. shares compounds with IDE inh. HEK cells, FAbetaB cleavage, fluorescence polarization. inhibition, % at 5.59 µM. hit rate 51% among 1,200;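 active = mean inhibition across triplicate wells above the cutoff set by the earlier primary insulin-degrading enzyme screen, cut at about 16% in these data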;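 also: 0% = DMSO wells and 100% = 60 µM reference IDE inhibitor Ii1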
HEK293 tox – HEK cell cytotoxicity, counter-screen for IDE inhibitors; shares compounds with IDE inh; HEK293 cytotoxicity, ATP luminescence; inhibition, % at 5.59 µM; hit rate 28% among 1,200; AID 449730; in the data active = inhibition above about 22%;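 also: 0% = vehicle wells and 100% = reference cytotoxic drug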
* marks the source's active call; other numbers are inactive results; ! = not active in a repeat.

What do the screens show for `CCN1/C(=C/C(C)=O)Sc2ccc(OC)cc21`?
IDE inh: 2; TRPML3 ag: 0; zfTRPN1 agonist: 1; IDE cell activ: 7

How did O=C(NNC1=Nc2cccc3cccc1c23)c1ccccc1Br do in these assays?
IDE inh: 16*; TRPML3 ag: 1; zfTRPN1 agonist: 0; IDE cell activ: -9; IDE inh confirm: 5; HEK293 tox: 19

Results for O=C(CSc1ccc(-c2cccnc2)nn1)N1CCCc2ccccc21 ?
IDE inh: 3; TRPML3 ag: 0; zfTRPN1 agonist: 2

What do the screens show for `O=C1/C(=C/c2cccc([N+](=O)[O-])c2)Oc2cc(O)ccc21`?
IDE inh: 5; IDE cell activ: 1

What do the screens show for `CC(=O)c1ccc(N2CCN(c3ccnc4cc(Cl)ccc34)CC2)cc1`?
IDE inh: 25*; IDE cell activ: -46; IDE inh confirm: 18*; HEK293 tox: 39*

What do the screens show for `CCN1CCc2c(sc(NC(=O)Nc3ccc(Cl)c(Cl)c3)c2C(N)=O)C1`?
IDE inh: 110*; TRPML3 ag: 84*; zfTRPN1 agonist: 195*; IDE cell activ: -124; IDE inh confirm: 58*; HEK293 tox: 20

What do the screens show for `COc1cc(/C=N/N2C(=O)CSC2=S)ccc1O`?
IDE inh: 26*; TRPML3 ag: 4; zfTRPN1 agonist: 3; IDE cell activ: -15; IDE inh confirm: 44*; HEK293 tox: 4

What do the screens show for `N#Cc1c2c(c[nH]c1=O)CCN2Cc1ccccc1`?
IDE inh: 16*; TRPML3 ag: 0; zfTRPN1 agonist: 1; IDE cell activ: -26; IDE inh confirm: 15; HEK293 tox: 4

How did COc1ccc(S(=O)(=O)N(CC(=O)NCC2CCCO2)Cc2ccccc2)cc1 (configuration not stated) do in these assays?
IDE inh: 1; IDE cell activ: 1

What do the screens show for `CCOC(=O)C1C(=O)C=C(c2ccc(C)cc2)CC1c1ccccc1` (configuration not stated)?
IDE inh: 1; TRPML3 ag: 1; zfTRPN1 agonist: -2; IDE cell activ: 0

How did Cc1cc(C)c(NC(=O)C2CCCO2)c(C)c1 (configuration not stated) do in these assays?
IDE inh: 1; IDE cell activ: -1

How did CC1NC(=O)NC1CCCCCC(=O)NCCc1ccccc1 (configuration not stated) do in these assays?
IDE inh: 4; TRPML3 ag: 0; zfTRPN1 agonist: -1; IDE cell activ: -13

Results for COc1cc(/C=C2\SC(N)=NC2=O)cc(Cl)c1O ?
IDE inh: 26*; IDE cell activ: -42; IDE inh confirm: 47*; HEK293 tox: 12

How did CCc1ccccc1NC(=O)COc1cccc(-n2cnnn2)c1 do in these assays?
IDE inh: 1; IDE cell activ: 2

How did O=C(O)c1ccc(/C=C2/SC(=S)N(Cc3ccccc3)C2=O)cc1 do in these assays?
IDE cell activ: 1

How did N=C1/C(=C/c2cccn2Cc2ccc(F)cc2)C(=O)N=C2SC=CN12 do in these assays?
IDE inh: 3; TRPML3 ag: 0; zfTRPN1 agonist: -1; IDE cell activ: 1

Results for Cc1ccc(C)c(-n2sc3ccc(F)cc3c2=O)c1 ?
IDE inh: 36*; IDE cell activ: -22; IDE inh confirm: 19*; HEK293 tox: 69*

Results for CCN(CC)c1ccc2cc(C(N)=O)c(=O)oc2c1 ?
IDE inh: -1; TRPML3 ag: 0; zfTRPN1 agonist: 1; IDE cell activ: -2

Results for CCN(CC)c1ccc(/C=C(/C#N)c2nc3ccc(C)cc3[nH]2)c(OC(C)C)c1 ?
IDE inh: 136*; TRPML3 ag: 23*; zfTRPN1 agonist: 30*; IDE cell activ: -113; IDE inh confirm: 152*; HEK293 tox: 23*

Results for COc1cc(N=c2ssnc2Cl)c(OC)cc1Cl ?
IDE inh: 18*!; TRPML3 ag: 1; zfTRPN1 agonist: 1; IDE cell activ: -19; IDE inh confirm: 12; HEK293 tox: 34*

What do the screens show for `O=C1CCN(Cc2ccc([N+](=O)[O-])cc2)CCN1[C@H](CO)c1ccccc1`?
IDE inh: 1; IDE cell activ: 6

How did O=C(NCCC1=CCCCC1)Nc1ccc2nsnc2c1 do in these assays?
IDE inh: 31*; TRPML3 ag: 6; zfTRPN1 agonist: 8; IDE cell activ: -23; IDE inh confirm: 17*; HEK293 tox: 11

What do the screens show for `O=c1[nH]c(O)c(/C=C2\C=Nc3ccc(Br)cc32)[nH]1`?
IDE inh: 6; IDE cell activ: 3

Results for CCOC(=O)C1C(=O)C=C(/C=C/c2ccc(N(C)C)cc2)CC1c1ccccc1 (configuration not stated) ?
IDE inh: 40*; TRPML3 ag: 5; zfTRPN1 agonist: 5; IDE cell activ: -114; IDE inh confirm: 129*; HEK293 tox: 24*

Results for COc1ccc(NC(=O)COC(=O)c2ncc(Cl)c(Cl)c2Cl)c(OC)c1 ?
IDE inh: 2; TRPML3 ag: 0; zfTRPN1 agonist: 1; IDE cell activ: 2

How did COc1cc(/C=C2/CCC/C(=C\c3cc(O)c(OC)c(Cl)c3)C2=O)cc(Cl)c1O do in these assays?
IDE inh: 23*; TRPML3 ag: 1; zfTRPN1 agonist: 2; IDE cell activ: -20; IDE inh confirm: 24*; HEK293 tox: 87*

Results for CCC1(C)Cc2c(sc(NC(=S)NC(=O)c3ccccc3)c2C#N)CO1 (configuration not stated) ?
IDE inh: 2; TRPML3 ag: 1; zfTRPN1 agonist: 1; IDE cell activ: -7

What do the screens show for `COc1ccc(C)cc1S(=O)(=O)N1CCCCCC1`?
IDE inh: 3; TRPML3 ag: 2; zfTRPN1 agonist: -1; IDE cell activ: 11

How did CC1=CC2=NC(=O)/C(=C\c3cc(C)n(-c4cccc(Cl)c4)c3C)C(=N)N2O1 do in these assays?
IDE inh: -1; TRPML3 ag: 1; zfTRPN1 agonist: 0; IDE cell activ: 3

What do the screens show for `COc1cc(/C=C2/SC(=S)N(C)C2=O)ccc1OC(=O)c1ccco1`?
IDE inh: 24*; TRPML3 ag: 2; zfTRPN1 agonist: 6; IDE cell activ: -26; IDE inh confirm: 63*; HEK293 tox: 9

What do the screens show for `COc1ccc(OC)c(N=c2ssnc2Cl)c1`?
IDE inh: -2; TRPML3 ag: -1; zfTRPN1 agonist: -1; IDE cell activ: 1

What do the screens show for `COC(=O)c1nn(C)c(=O)[nH]c1=O`?
IDE cell activ: 2
